Screening results: PubChem BioAssay, several laboratories
CR mimetic SO: lowers age-related superoxide in aged yeast cells; S. cerevisiae aged cells, superoxide DHE fluorescence; stronger effect = lower value; 0.18% of 330,000 active; superoxide response (% of plate mean), % at 10 µM;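 active means superoxide response under a set limit, about three screen SD below normal, cut at about 65% in these data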;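 further: yeast aged for seven days with compound at 30 °C before DHE staining; 100% = average MFI of all compound-treated wells on the plate with controls excluded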
TRPC6 inhibitor: blocks the mouse TRPC6 cation channel; HEK293-TRPC6, membrane potential dye, ACh-evoked depolarization; stronger effect = lower value; B-score at 10 µM; 1.1% of 310,000 active;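 active means B-score under library mean minus 3 SD, initial fluorescence not abnormally high, positive integrated signal ratio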;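 further: B-score derived from integrated fluorescence ratio over the kinetic read; more negative B-score means stronger inhibition of depolarization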
Target sequence (Q61143 whole entry, looked up): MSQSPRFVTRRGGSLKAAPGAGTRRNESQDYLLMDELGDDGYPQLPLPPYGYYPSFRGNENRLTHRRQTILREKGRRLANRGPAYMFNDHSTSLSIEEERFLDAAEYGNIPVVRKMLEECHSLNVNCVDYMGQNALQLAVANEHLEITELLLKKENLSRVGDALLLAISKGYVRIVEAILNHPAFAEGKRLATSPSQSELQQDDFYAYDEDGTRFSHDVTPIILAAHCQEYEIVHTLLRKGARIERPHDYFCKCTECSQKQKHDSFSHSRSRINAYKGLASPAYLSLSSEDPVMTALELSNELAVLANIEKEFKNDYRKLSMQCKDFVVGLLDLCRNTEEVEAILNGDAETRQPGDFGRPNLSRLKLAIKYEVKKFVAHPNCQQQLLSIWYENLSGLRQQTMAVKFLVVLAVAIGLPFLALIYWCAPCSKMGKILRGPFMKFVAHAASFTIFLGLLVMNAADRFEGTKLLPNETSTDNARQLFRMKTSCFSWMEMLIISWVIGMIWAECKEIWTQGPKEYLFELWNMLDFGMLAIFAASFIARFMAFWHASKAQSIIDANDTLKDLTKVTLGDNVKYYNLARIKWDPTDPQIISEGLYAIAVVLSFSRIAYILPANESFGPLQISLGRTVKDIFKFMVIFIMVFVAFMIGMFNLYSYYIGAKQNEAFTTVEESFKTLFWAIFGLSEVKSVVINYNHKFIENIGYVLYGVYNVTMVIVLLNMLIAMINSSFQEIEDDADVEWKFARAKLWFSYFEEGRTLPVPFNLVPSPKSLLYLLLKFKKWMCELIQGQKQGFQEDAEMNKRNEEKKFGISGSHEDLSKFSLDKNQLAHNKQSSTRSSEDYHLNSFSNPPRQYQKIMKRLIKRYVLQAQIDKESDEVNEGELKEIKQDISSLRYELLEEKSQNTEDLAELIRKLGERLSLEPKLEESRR
TRPC4 act: TRPC4 (mouse) channel activation; Q9QUQ5; HEK293 TRPC4beta/mu-opioid, Fluo4 calcium fluorescence; stronger effect = higher value; B-score at 10 µM; 0.49% of 310,000 active; AID 2237;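 active means B-score above 5 SD of library B-scores, and initial fluorescence ratio not above library mean plus 5 SD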;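 further: positive B-score marks a calcium rise read as TRPC4 activation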
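Assay system: HEK293 stable line with TRPC4beta plus mu-opioid receptor. Times: dye 45 min RT, read 110 s. Measured by: kinetic Fluo4 calcium fluorescence. Measure: B score of integrated ratio. Controls: assay buffer as low control, maximal DAMGO as high control.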
TRPC4 potent: allosteric potentiators of mouse TRPC4 channel | 0.42% of 310,000 active | Q9QUQ5 | HEK293 TRPC4beta/mu-opioid, DAMGO EC20, Fluo-4 Ca2+ flux; stronger effect = higher value | B-score at 10 µM;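 active means B-score of calcium response area above 5 SD of library B-scores, with initial fluorescence ratio within 5 SD of library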;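 further: B-score of integrated fluorescence ratio over time as area under calcium response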
TRPC4 inh: TRPC4 (mouse) channel inhibition; Q9QUQ5; HEK293 TRPC4beta/mu-opioid, DAMGO-evoked Fluo4 calcium flux; stronger effect = lower value; B-score at 10 µM; 0.39% of 300,000 active;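 active means B-score over 3 SD under the library average, no early fluorescence shift, positive overall ratio signal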
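Assay system: Stable TRPC4beta/mu-opioid receptor HEK293 cells | Reagent: DAMGO in two steps, submaximal then maximal | Compound dosing: Single concentration per test compound | Signal: Fluo4 Ca2+ flux fluorescence | Evaluation: Per-well B score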
TRPC6 activator: activators of mouse TRPC6 channel; Q61143; HEK293-TRPC6 membrane potential dye fluorescence; stronger effect = higher value; B-score at 10 µM; 0.13% of 310,000 active;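 active means B-score of the integrated fluorescence ratio above library mean plus 3 SD, and starting fluorescence ratio within library mean plus 5 SD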;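 further: higher score means more depolarization so channel activation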
* hit, by the source's call; i = inactive; . = no result shown. Only some compounds are listed: those with a hit (about 2.3% of all), similar ones and a draw of the others.

SMILES | CR mimetic SO | TRPC6 inhibitor | TRPC4 act | TRPC4 potent | TRPC4 inh | TRPC6 activator
COc1ccc(NC(=S)N(CCCN2CCCC(C)C2)Cc2cccs2)cc1 (centres undefined) | 87 | i | i | i | i | i
CCOCCCNC(=O)c1ccc(N2CCCC2)c(NS(=O)(=O)c2ccc(C)cc2)c1 | 117 | i | i | i | i | i
Cc1cc(SCC#N)nc2ccccc12 | 97 | i | i | i | -6* | i
CCOC(=O)C1CCN(C(=O)Cc2ccc(-c3ccccc3)cc2)CC1 | 104 | i | i | i | i | i
COc1ccccc1N1C(=NC(=O)C2CCCCC2)SC2CS(=O)(=O)CC21 (centres undefined) | 88 | i | i | i | i | i
Cc1ccc(NC2=NC3(CCCC3)N=C(N)N2)c(C)c1 | 62* | i | i | i | i | i
CCCCN(CC)CCCNC(=S)Nc1ccc2nc(N3CCN(CC)CC3)cc(C)c2c1 | 85 | i | 71* | i | i | i
O=C(COc1ccc2c3c(c(=O)oc2c1)CCCC3)N[C@@H](Cc1ccccc1)C(=O)O | 109 | i | i | i | i | i
Cc1ccc(NC(=O)CCCCCN2C(=O)[C@@H]3Cc4ccccc4CN3C2=O)cc1 | 103 | i | i | i | i | i
OC12CCCCC1C(c1ccc3c(c1)OCO3)N(Cc1ccc(F)cc1)CC2 (centres undefined) | 96 | i | 48* | i | i | i
CC1Cc2cc(/C(O)=C3/C(=O)C(=O)N(CCN4CCOCC4)C3c3ccc(C(C)C)cc3)ccc2O1 (centres undefined) | 109 | i | i | i | i | i
O=C(Nc1nnc(-c2ccccc2Cl)o1)c1nc2ccccc2s1 | 121 | i | 185* | i | i | i
Cc1cccnc1CCNC(=O)c1ccc(OC2CCN(Cc3ccccn3)CC2)cc1 | 98 | i | i | i | i | i
COC(=O)c1cccc(Oc2nc3c(c(=O)n(C)c(=O)n3C)n2Cc2ccc(C)cc2)c1 | 96 | i | i | i | -6* | i
Cc1ccc(S(=O)(=O)Oc2ccc(C3C4=C(CCCC4=O)OC4=C3C(=O)CCC4)cc2)cc1 | 99 | i | i | i | i | i
O=C1c2ccccc2C(=O)c2c1cccc2N1CCOCC1 | 172 | i | i | i | i | i
O=C(c1cc(=O)c2ccccc2o1)N(Cc1ccccc1)C1CCS(=O)(=O)C1 (centres undefined) | 94 | i | i | i | i | i
CO/N=C/c1ccc(N2CCN(C(=O)c3ccc(Cl)cc3Cl)CC2)c([N+](=O)[O-])c1 | 87 | i | i | 12* | i | i
CC(C)CCNC(=S)Nc1ccc([N+](=O)[O-])cc1 | 80 | i | i | i | i | i
COc1ccccc1CNC(=O)c1cc(C2CC2)nc2c1cnn2C(C)C | 95 | . | . | . | . | .
N#C/C(=C\c1cccs1)C(=O)NCc1ccco1 | 97 | i | i | i | i | i
CCCn1c(NC(=O)c2ccc(Cl)c(S(=O)(=O)N3CCCC3)c2)nc2ccccc21 | 106 | i | i | 32* | -7* | i
CC(C)(C)n1nnnc1C(c1ccncc1)N(Cc1ccccc1)Cc1ccco1 (centres undefined) | 93 | i | i | 10* | i | i
C/C(=N/Nc1ccnc2cc(Cl)ccc12)c1ccc(N)cc1 | 105 | i | 63* | i | i | i
CCc1c(C(=O)N2CCCN(C)CC2)csc1C | 109 | i | i | i | -6* | i
CN(C(=O)c1ccc(NC(=O)Cc2cccc(NC(=O)C3CCN(C(=O)C4CC4)CC3)c2)cc1)C1CCCC1 | 98 | . | . | . | . | .
CC1CCCN(C2=C(NS(=O)(=O)c3ccc(Br)cc3)C(=O)c3ccccc3C2=O)C1 (centres undefined) | 269 | i | i | 16* | i | i
